This note sets out measurements from ChEMBL document CHEMBL1124451, “[(1H-imidazol-1-yl)methyl]- and [(3-pyridinyl)methyl]pyrroles as thromboxane synthetase inhibitors” (J Med Chem, 1989).

A word on the inhibition in vivo: it is the share of the control response that was lost under treatment. Usually pIC50 stands for the IC50 on a negative log10 scale, so that one unit is a factor of ten.

Molecules are shown by their SMILES. pIC50: −log10 of the molar value.

Test [1] concerns Mus musculus. Put plainly: Activity at 10 mg/kg given perorally against mortality in a pulmonary thromboembolism model in mice (10 animals) at -3h following oral administration. It is filed as functional. Put shortly:
(§1)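 Male Swiss-Webster mice (22-26 g), 10 per group (one group of 9); test material given po in 0.2 mL CMC at -1, -3, -5 or -18 h before challenge. At hour 0, collagen extract plus epinephrine hydrochloride given iv via tail vein in 0.9% saline. The collagen amount was titrated per lot to 90-100% mortality in vehicle controls. Readout: % surviving at 24 h.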

The target of test [2] is T1, Thromboxane-A synthase (Homo sapiens) (UniProt P24557).
T1 sequence (whole entry): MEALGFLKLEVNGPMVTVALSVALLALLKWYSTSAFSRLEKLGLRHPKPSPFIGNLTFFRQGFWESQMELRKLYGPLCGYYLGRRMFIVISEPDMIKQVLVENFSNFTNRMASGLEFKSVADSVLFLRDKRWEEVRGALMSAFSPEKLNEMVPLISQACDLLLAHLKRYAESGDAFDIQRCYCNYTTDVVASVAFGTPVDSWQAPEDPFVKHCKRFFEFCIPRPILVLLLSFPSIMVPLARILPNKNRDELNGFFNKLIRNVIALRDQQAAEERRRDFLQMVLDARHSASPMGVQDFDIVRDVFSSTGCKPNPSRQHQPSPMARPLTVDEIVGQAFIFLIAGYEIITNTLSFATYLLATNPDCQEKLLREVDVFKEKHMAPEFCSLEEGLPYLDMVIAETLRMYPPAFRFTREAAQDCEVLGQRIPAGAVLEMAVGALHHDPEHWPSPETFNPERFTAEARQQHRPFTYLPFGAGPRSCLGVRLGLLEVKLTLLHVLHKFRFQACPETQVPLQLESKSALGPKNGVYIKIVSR
Put plainly: Relative potency of thromboxane A2 synthetase as reduced ADP-induced aggregation of human platelet rich plasma compared to dazoxiben. The class given is functional, cell-free.

The subject of test [3] is Rattus norvegicus. Nature of the test: Percent inhibition of thromboxane from control in serum of rats with 5/6 nephrectomy at 410 mg/kg per day. It is filed as functional. Put shortly:
(§2)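 Male Munich Wistar rats, 200-270 g, 5/6 renal ablation (right nephrectomy plus ligation of arterial branches to two-thirds of left kidney) under 50 mg/kg brevital ip. Drug given in drinking water from 1 week post-surgery: 500 mg/L (68 mg/kg/day), 1500 mg/L (205 mg/kg/day), or 3000 mg/L (410 mg/kg/day) after 9 weeks. TXB2 measured by radioimmunoassay in urine (8-11 weeks) and serum (10-13 weeks); controls received water.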

Test [4] has as its system Rattus norvegicus. Nature of the test: Concentration of thromboxane in serum of rats with 5/6 nephrectomy; when treated with compound at 205 mg/kg per day (n=4). It is filed as functional, organism-based. Put shortly:
as §2

Test [5] deals with Mus musculus. Nature of the test: Activity at 10 mg/kg given perorally against mortality in a pulmonary thromboembolism model in mice (10 animals) at -18h following oral administration. The class given is functional. The procedure, abridged:
as §1

Test [6] relates to Mus musculus. Put plainly: Activity at 25 mg/kg given intravenously against mortality in a pulmonary thromboembolism model in mice (10 animals) at 3 hr. The class given is functional. Particulars: route intravenous. The procedure, abridged:
(§3)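 Male Swiss-Webster mice (22-26 g); test material given iv in 0.2 mL CMC before challenge (mostly at -3 h, one group at -1 h). At hour 0, collagen extract plus epinephrine hydrochloride given iv in 0.2 mL 0.9% saline via tail vein. The collagen amount was set per lot as the minimum giving 90-100% mortality in CMC-vehicle controls. Readout: % surviving at 24 h.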

Test [7] relates to Rattus norvegicus. Put plainly: Total glomeruli with lesions was determined […], in kidneys of rats after dosing with compound at 205 mg/kg per day. It is filed as functional, Kidney. The procedure, abridged:
(§4)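 5/6 renal ablated male Munich Wistar rats received drug in drinking water: 205 mg/kg/day, or 68 mg/kg/day for 9 weeks then 410 mg/kg/day for 4 weeks; controls received water. Kidneys perfused with fixative at end of week 10 (205 group) or week 13. Glomeruli with lesions counted (mesangial proliferation, tubular hyaline casts, cortical interstitial inflammation, hydronephrosis); mean ± SEM.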

The species named for test [8] is Rattus norvegicus. Put plainly: Effect of TXA2 Synthetase inhibition (perorally) upon inflammation in rat adjuvant-induced arthritis model. The class given is functional.
In test [9] the test system is Rattus norvegicus. Put plainly: Concentration of thromboxane in urine of rats with 5/6 nephrectomy; when treated with compound at 205 mg/kg per day (n=5). It is filed as functional, organism-based. The procedure, abridged: as §2
Test [10] has as its system Rattus norvegicus. Put plainly: Concentration of thromboxane in serum of rats with 5/6 nephrectomy; when treated with compound at 410 mg/kg per day (n=4). It is filed as functional, organism-based. The procedure, abridged:
as §2

Test [11] concerns Rattus norvegicus. Nature of the test: Percent inhibition of thromboxane from control in serum of rats with 5/6 nephrectomy at 205 mg/kg per day. It is filed as functional. Put shortly: as §2
Test [12] deals with Mus musculus. Put plainly: Activity at 10 mg/kg given perorally against mortality in a pulmonary thromboembolism model in mice (10 animals) at 1 hr. The class given is functional. Particulars: route oral. The procedure, abridged: as §1
Test [13] deals with Mus musculus. Put plainly: Activity at 10 mg/kg given perorally against mortality in a pulmonary thromboembolism model in mice (10 animals) at -1h following oral administration. The class given is functional. The procedure, abridged:
as §1

For test [14], the system named is Rattus norvegicus. Nature of the test: Effect of TXA2 Synthetase inhibition (perorally) upon inflammation in carrageenan induced rat paw edema in rats. Background: In the carrageenan paw model, swelling and tenderness develop within hours.
Test [15] deals with Rattus norvegicus. Put plainly: Percent inhibition of thromboxane from control in urine of rats with 5/6 nephrectomy at 410 mg/kg per day. It is filed as functional. Put shortly:
as §2

The subject of test [16] is Rattus norvegicus. Put plainly: Concentration of thromboxane in urine of rats with 5/6 nephrectomy; when treated with compound at 68 mg/kg per day (n=4). It is filed as functional, organism-based. The procedure, abridged: as §2
The test system of test [17] is Rattus norvegicus. Nature of the test: Percent inhibition of thromboxane from control in urine of rats with 5/6 nephrectomy at 68 mg/kg per day. It is filed as functional. The procedure, abridged: as §2
For test [18], the system named is Mus musculus. Put plainly: Activity at 12.5 mg/kg given intravenously against mortality in a pulmonary thromboembolism model in mice (10 animals) at 3 hr. The class given is functional. Particulars: route intravenous. The procedure, abridged: as §3
Test [19] concerns Mus musculus. Nature of the test: Activity at 10 mg/kg given perorally against mortality in a pulmonary thromboembolism model in mice (10 animals) at -5h following oral administration. The class given is functional. Put shortly:
as §1

The species named for test [20] is Mus musculus. Put plainly: Effect of TXA2 Synthetase inhibition (perorally) upon inflammation in phenoylquinone-induced writhing in mice. The class given is functional. (In general: In writhing tests, fewer writhes than in controls are read as antinociception.)
In test [21] the test system is Rattus norvegicus. Nature of the test: Total glomeruli with lesions was determined […], in kidneys of rats after dosing at 68 mg/kg per day for 9 weeks following by dosing with 410 mg/kg/day for 4 weeks. It is filed as functional, Kidney. Put shortly:
as §4

In test [22] the test system is Mus musculus. Nature of the test: Effect of TXA2 Synthetase inhibition (topically) upon inflammation in arachidonic acid induced ear edema in mice. It is filed as functional. The procedure, abridged: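 Arachidonic acid-induced ear edema in mice; test material applied topically at 2 mg/mouse.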
In test [23] the test system is Rattus norvegicus. Put plainly: Concentration of thromboxane in urine of rats with 5/6 nephrectomy; when treated with compound at 410 mg/kg per day (n=4). The class given is functional, organism-based. Put shortly:
as §2

Test [24] deals with Rattus norvegicus. Nature of the test: Percent inhibition of thromboxane from control in urine of rats with 5/6 nephrectomy at 205 mg/kg per day. It is filed as functional. Put shortly:
as §2

Test [25] relates to Mus musculus. Put plainly: Effect of TXA2 Synthetase inhibition (topically) upon inflammation in 12-O-tetradecanoylphorbol acetate induced ear edema in mice. It is filed as functional.
Test [26] has as its system Mus musculus. Put plainly: Effect of TXA2 Synthetase inhibition (perorally) upon inflammation in oxazolone induced delayed hypersensitivity ear edema in mice. The class given is functional. The procedure, abridged:
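Oxazolone-induced delayed hypersensitivity ear edema in mice; test material dosed orally at 25 mg/kg.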

The subject of test [27] is Mus musculus. Nature of the test: Activity at 6.25 mg/kg given intravenously against mortality in a pulmonary thromboembolism model in mice (10 animals) at 3 hr. It is filed as functional. Particulars: route intravenous. The procedure, abridged:
as §3

In test [28] the test system is Mus musculus. Nature of the test: Activity at 10 mg/kg […] against mortality in a pulmonary thromboembolism model in mice (10 animals) at -7h following oral administration. The class given is functional.
Test [29] concerns Mus musculus. Nature of the test: Activity at 10 mg/kg given intravenously against mortality in a pulmonary thromboembolism model in mice (10 animals) at -1h. The following applies: route intravenous. It is filed as functional. Put shortly:
as §3

For test [30], the system named is Mus musculus. Put plainly: Activity at 10 mg/kg […] against mortality in a pulmonary thromboembolism model in mice (10 animals) at -1h following oral administration. The class given is functional. The procedure, abridged: as §1
Test [31] concerns Mus musculus. Nature of the test: Activity at 10 mg/kg […] against mortality in a pulmonary thromboembolism model in mice (10 animals) at -18h following oral administration. It is filed as functional. The procedure, abridged:
as §1

In test [32] the test system is Mus musculus. Put plainly: Activity at 25 mg/kg given intravenously against mortality in a pulmonary thromboembolism model in mice (9 animals) at -3h. The class given is functional. The following applies: route intravenous. The procedure, abridged: as §3
In test [33] the test system is Mus musculus. Nature of the test: Activity at 10 mg/kg […] against mortality in a pulmonary thromboembolism model in mice (10 animals) at -5h following oral administration. It is filed as functional. The procedure, abridged:
as §1

For test [34], the species on record is Homo sapiens. Nature of the test: In vitro inhibition of ADP-induced aggregation of human platelet rich plasma in the presence of pig aortal microsomes. It is filed as functional. The following applies: Aorta. The procedure, abridged: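 Human citrated blood (0.38% citrate final), PRP by centrifugation at 200g, room temperature. Drug added to 1.0 mL PRP, 2 min at 37 °C with stirring (500 rpm), then pig aortal microsomes 3 min; microsome amount set by the dazoxiben standard. Aggregation induced by 5 μM ADP (final), read turbidimetrically.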

Test [35] relates to Mus musculus. Nature of the test: Activity at 10 mg/kg […] against mortality in a pulmonary thromboembolism model in mice (10 animals) at -3h following oral administration. The class given is functional. The procedure, abridged: as §1

In the case of `C/C(=C/c1ccc(Cn2ccnc2)n1C)C(=O)O`, the survival at 10 mg/kg in [1] turned out to be 40%; in [5], 10%; in [12], 50%; in [13] it was 40%; in test [19], 30%. Further, in [2], the Relative potency came to 2.2. For the same compound, the inhibition in vivo at 410 mg/kg/day in [3] came out at 92.8%; in test [15], 70.4%. Further, the Concentration in [4] stood at 10 ng/day; in [9], 45 ng/day; in test [10] it was 36 ng/day; in test [16], 42 ng/day; in test [23], 59 ng/day. Moreover, the survival at 25 mg/kg in [6] was found to be 90%. Moreover, the Total glomeruli is 13 in [7] and 8 in [21]. Further, the Dose was found to be 4.25 mg rat-1 in test [8]; 10 mg rat-1 in test [14]; 3 mg mouse-1 in [20]; 2 mg mouse-1 in test [22]; 0.5 mg mouse-1 in test [25]; 25 mg/kg in test [26]. The inhibition in vivo at 205 mg/kg/day in [11] was 98%; in test [24], 77.4%. This compound gave an inhibition in vivo at 68 mg/kg/day in test [17] of 78.9%. Moreover, the survival at 12.5 mg/kg in test [18] is 70%. The survival at 6.25 mg/kg in [27] was determined as 70%.
In the case of `O=C(O)c1ccc(OCCn2ccnc2)cc1` [DAZOXIBEN], the survival at 10 mg/kg turned out to be 20% in test [28]; 30% in test [29]; 50% in [30]; 10% in [31]; 20% in [33]; 40% in test [35]. Besides, the survival at 25 mg/kg in test [32] is 67%. The pIC50 in test [34] was 5.64.
